Shown are actives, neighbours in structure and some others; about 3.8% of the full set was active somewhere.
Kir21 block: Kir2.1 (mouse) channel inhibition | P35561 | HEK293-Kir2.1, FluxOR thallium flux fluorescence; active compounds read low | B-score at 10 µM | 310,000 compounds, 0.85% hits | AID 1672;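 active = fluorescence ratio B-score at or below minus 3 SD of library scores, with starting-brightness B-score within 2 SD, cut at about -4.2 in these data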;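 also: channel flux triggered by added potassium and thallium sulfate stimulus; B-score of peak minus minimum fluorescence over baseline after thallium stimulus; more negative B-score means stronger Kir2.1 block with less thallium influx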
Target sequence (P35561 whole entry, looked up): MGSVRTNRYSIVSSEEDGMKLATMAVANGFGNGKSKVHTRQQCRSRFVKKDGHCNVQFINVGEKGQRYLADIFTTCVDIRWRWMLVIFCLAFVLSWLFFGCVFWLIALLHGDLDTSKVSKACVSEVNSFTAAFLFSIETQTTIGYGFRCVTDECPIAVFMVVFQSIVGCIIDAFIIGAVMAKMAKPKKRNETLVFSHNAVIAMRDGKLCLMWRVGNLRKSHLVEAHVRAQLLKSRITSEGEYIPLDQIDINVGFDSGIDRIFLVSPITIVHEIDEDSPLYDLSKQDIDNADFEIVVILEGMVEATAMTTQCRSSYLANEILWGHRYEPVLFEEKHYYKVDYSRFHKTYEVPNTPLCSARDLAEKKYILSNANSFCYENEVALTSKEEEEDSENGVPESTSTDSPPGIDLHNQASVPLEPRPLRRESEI
KCNQ1 act: potentiators or activators of human KCNQ1 potassium channel | P51787 | CHO-K1 KCNQ1, thallium flux FluxOR fluorescence; active compounds read high | B-score at 10 µM | 310,000 compounds, 0.35% hits | AID 2648;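 active = fluorescence ratio B-score, a plate-corrected score, at least three library SD, with initial intensity B-score within 5 SD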
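Schedule – 37 °C overnight plating, 90-min dark dye load, 20-min compound pretreatment · System – stable KCNQ1 CHO-K1 line · Probe or stimulus – thallium- and potassium-containing depolarizing buffer · Measured by – kinetic FluxOR fluorescence, 10 s baseline plus 110 s post-stimulus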
KCNK3 inh: human KCNK3 channel inhibition, primary screen | O14649 | CHO-KCNK3 thallium flux, FluxOR fluorescence; active compounds read low | B-score at 10 µM | 340,000 compounds, 0.84% hits;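 active = B-score under library mean minus 4 SD, starting fluorescence ratio at most library mean plus 5 SD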;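 also: more negative B-score means stronger inhibition of thallium flux through KCNK3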
hERG protect: shields human hERG channel from block by proarrhythmic agents; CHO-hERG, FluxOR thallium flux, dofetilide IC70 present; AID 1511; activation (rescue from dofetilide block), less the hit threshold, % at 10 µM; Q12809; 310,000 compounds, 0.51% hits;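 active = activation above the mean of controls blocked by dofetilide plus 5 SD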;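 also: thallium influx through hERG after potassium depolarization seen as dye fluorescence rise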
KCNQ1 block: human KCNQ1 channel inhibition. CHO-K1 KCNQ1, FluxOR thallium flux fluorescence; active compounds read high. B-score at 10 µM. 310,000 compounds, 1.3% hits. AID 2642;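 active = compounds whose thallium flux B-score, printed positive for inhibition, exceeds three library SD while starting fluorescence stays within three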;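 also: channel opened by potassium depolarization with thallium stimulus after 20 min compound exposure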
KCNK9 inh: blocks the human KCNK9 two-pore domain potassium channel; Q9NPC2; HEK293 KCNK9, FluxOR thallium flux fluorescence; active compounds read low; B-score at 10 µM; 310,000 compounds, 1.2% hits;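 active = ratio B-score over 3 SD below the library mean, with starting fluorescence within 5 SD of its mean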;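 also: negative B-score means less thallium flux so channel inhibition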
KCNK9 inh conf: human KCNK9 inhibitor confirmation; 4,900 compounds, 43% hits; AID 492992; inhibition, % at 10 µM; shares compounds with KCNK9 inh; HEK293 KCNK9 cells, FluxOR thallium flux fluorescence;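 active = thallium signal inhibited by more than 5 SD of the compound-free buffer control wells, on both duplicate plates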;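 also: 0% = assay buffer control wells without compound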
Kir21 sel: selectivity of KCNK9 modulators against mouse Kir2.1 | shares compounds with KCNK9 inh | inhibition, % at 10 µM | 4,900 compounds, 4% hits | Kir2.1 cells, FluxOR thallium flux fluorescence;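 active = thallium signal drop more than 5 SD beyond the mean of the no-compound control wells, seen in both duplicate plates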;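 also: signal is fluorescence rise after thallium addition divided by baseline fluorescence; plate controls were assay buffer only for no effect and full block by chlorpromazine control for full effect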
HEK293 Tl ctr: non-induced cell nonspecific activity of KCNK9 modulators; shares compounds with KCNK9 inh; non-induced KCNK9-HEK293, FluxOR thallium flux; inhibition, % at 10 µM; 4,900 compounds, 40% hits; AID 492997;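 active = thallium signal drop beyond 5 SD of the untreated control mean, on both duplicate plates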;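 also: plate controls were buffer only IC0 wells for no effect and SID17386958 at its maximal inhibitory level for full effect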
KCNK3 inh conf: confirmation of human KCNK3 two-pore domain potassium channel inhibitors; shares compounds with KCNK3 inh; CHO-KCNK3 thallium flux, FluxOR fluorescence; 0% buffer, 100% carvedilol maximal block; ratio percent of control, % at 10 µM; 2,400 compounds, 99% hits; AID 651638;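 active = ratio percent of control, averaged over triplicates, above buffer control mean plus 5 SD, cut at about 64% in these data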;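 also: ratio is the fluorescence rise from min to max over baseline after thallium stimulus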
KCNK3 uninduced: KCNK3 inhibitor counter-screen hit in non-induced cells | AID 651747 | 2,400 compounds, 40% hits | non-induced KCNK3 parental cells, FluxOR thallium flux; active compounds read low | shares compounds with KCNK3 inh | thallium flux ratio (lower = more inhibition) at 10 µM;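 active = thallium flux ratio, averaged over three wells, more than 5 SD below the buffer control mean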;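 also: host cells are CHO cells without KCNK3 induction; ratio is peak minus trough fluorescence over baseline then normalized to buffer controls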
Numbers without * were called inactive; i = inactive; · = no result given.

SMILES	Kir21 block	KCNQ1 act	KCNK3 inh	hERG protect	KCNQ1 block	KCNK9 inh	KCNK9 inh conf	Kir21 sel	HEK293 Tl ctr	KCNK3 inh conf	KCNK3 uninduced
CC(=NCc1ccco1)c1c(O)n(-c2ccc(C)cc2)c(=O)[nH]c1=O	0.32	i	i	2	i	i	·	·	·	·	·
CC1=Nc2ccccc2/C1=C/c1c(O)[nH]c(=O)[nH]c1=O	0.48	i	i	-2	i	i	·	·	·	·	·
CC1(C)N2CC3([N+](=O)[O-])CN1CC([N+](=O)[O-])(C2)C3	0.86	i	i	-6	i	i	·	·	·	·	·
FC(F)(F)c1cccc(C2NCc3ccccc3-n3cccc32)c1 (stereo not given)	-2.4	i	i	-6	i	i	·	·	·	·	·
NP(=O)(OCCCc1ccccc1)Oc1ccccc1 (stereo not given)	0.18	i	i	-4	i	i	·	·	·	·	·
COc1ccc(NP(=O)(Oc2ccccc2OC)Oc2ccccc2OC)cc1	-1.3	i	i	-13	i	i	·	·	·	·	·
C=CCCC1(CC(C)C)C(=O)NC(=S)NC1=O	·	·	i	·	·	·	·	·	·	·	·
COC(=O)c1ccc(COc2cc(C)cc3oc(=O)c4c(c23)CCCC4)o1	1.8	i	-9.1*	-4	i	-13*	26%*	i	i	100*	i
COc1ccc(OC)c(NP(=O)(Oc2ccc(Cl)cc2)Oc2ccc(Cl)cc2)c1	-0.14	i	i	-6	i	-11*	76%*	i	44%*	·	·
CCCCn1c(O)c(C(CC)=NCc2ccc3c(c2)OCO3)c(=O)[nH]c1=O	0.32	i	-9.7*	-9	i	-6.9*	·	·	·	117*	i
CC(=O)NC1=C(N2CC2C)C(=O)C(NC(C)=O)=C(N2CC2C)C1=O (stereo not given)	·	·	i	·	·	·	·	·	·	·	·
Cc1cccc(NC(=O)N2CCCC2)c1	2.3	i	i	-10	i	i	·	·	·	·	·
CCn1c(O)c(C=Nc2cc(Cl)ccc2Cl)c(=O)n(CC)c1=O	0.56	i	i	-6	i	i	·	·	·	·	·
Cc1ccccc1-n1c(C)cc(/C=C2/C(=O)NC(=O)N(Cc3ccco3)C2=O)c1C	-1.6	i	i	-17	i	-15*	34%*	i	32%*	138*	0.11*
CCOC(=O)C(=O)NC1CCSC1=O (stereo not given)	0.87	i	i	-5	i	i	·	·	·	·	·
C#C[C@]1(O)CC[C@H]2[C@@H]3CCC4=Cc5nc6nc7ccccc7n6cc5C[C@]4(C)[C@H]3CC[C@@]21C	·	·	-16*	·	·	·	·	·	·	132*	0.12*
O=C1/C(=C\c2cc3c(cc2Cl)OCO3)N2CCC1CC2	-0.9	i	i	4	i	i	i	i	i	·	·
O=C1/C(=C\c2ccc(Cl)c(Cl)c2)N2CCC1CC2	-0.83	i	i	-9	i	i	i	i	i	·	·
CC1CCC(C(C)C)C(OC(=O)Cn2c(COc3ccccc3)[n+](C)c3ccccc32)C1 (stereo not given)	-17*	i	-8.9*	-41	10*	-12*	74%*	77%*	i	122*	i
C#CC1(O)CCC2C3CCC4=C/C(=N/OCC(=O)NCC(=O)NC(C(=O)O)C(C)C)CC[C@]4(C)C3CC[C@@]21C (stereo not given in full)	-1.2	i	i	-10	i	i	·	·	·	·	·
COc1ccc(OC)c(CN2CCCC(C(=O)c3sccc3C)C2)c1 (stereo not given)	-1.9	i	i	-13	i	i	i	i	i	·	·
O=C1NC(=O)C(=Cc2coc3ccc(O)cc3c2=O)C(=O)N1	-0.8	i	i	-15	i	i	·	·	·	·	·
COc1cccc(C2CC3C(=O)C=CC2N3Cc2ccccc2)c1 (stereo not given)	-3	i	i	-11	i	i	i	i	i	·	·
COC(=O)C1=C(c2ccc(-c3ccccc3)c(F)c2)C[C@@H]2CC[C@H]1N2C(=O)N1CCCC1	·	·	i	·	·	·	·	·	·	·	·
CC1(C)C(C(=O)N2CCN(c3ccc(Cl)cc3)CC2)C1(C)C	1.3	i	i	-7	i	i	·	·	·	·	·
SMILES	Kir21 block	KCNQ1 act	KCNK3 inh	hERG protect	KCNQ1 block	KCNK9 inh	KCNK9 inh conf	Kir21 sel	HEK293 Tl ctr	KCNK3 inh conf	KCNK3 uninduced
CC(=O)OC1(c2ccccc2)CCN(C2CCCCC2)CC1C (stereo not given)	0.71	i	i	-12	i	i	·	·	·	·	·
O=C1/C(=C\c2ccncc2)N2CCC1CC2	0.39	i	i	-2	i	i	·	·	·	·	·
Cc1ccccc1CN1CCCN(Cc2ccc(Cl)cc2)S1(=O)=O	-0.16	i	i	-3	i	-21*	72%*	i	38%*	119*	i
BrCC(Br)C1CCC(Br)C(Br)C1 (stereo not given)	·	·	i	·	·	·	·	·	·	·	·
Oc1ccc2ccccc2c1CN1CC=C(c2ccccc2)CC1	0.26	i	i	-2	i	i	i	i	i	·	·
CC(CC(C#N)(c1ccccc1)c1ccccc1)N1CCOCC1 (stereo not given)	·	·	i	·	·	·	·	·	·	·	·
O=c1c2ccccc2nc(/C=C\c2ccccc2[N+](=O)[O-])n1-c1ccccc1O	0.64	i	-10*	-14	i	i	·	·	·	112*	0.14*
O=S1(=O)N(Cc2ccc(F)cc2)CCCN1Cc1ccccc1Cl	-0.17	i	-12*	-4	i	-8.3*	74%*	i	42%*	125*	0.14*
CCC(C(=O)N1CCC2(CC1)OCCO2)n1c2ccccc2c2nc(=O)cc(C)n21 (stereo not given)	0.44	i	-10*	-7	i	i	·	·	·	90*	i
